From PubChem BioAssay
MT stabilizer – stabilizes microtubules in HeLa cells; AID 2205; HeLa tubulin immunostaining HCS, 24 h; share of cells brighter than vehicle mean+2SD; actives 0.83% (n = 200,000); % tubulin-high responders, % at 10 µM;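 active = plate Z-score above 3 for both tubulin-high and condensed-nucleus cell shares, with cell loss under 80%, at 10 µM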;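 also: anti alpha tubulin signal scored within the nucleus-defined area of each cell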
b-catenin transl – modulators of beta-catenin nuclear translocation; HeLa beta-catenin nuclear translocation, immunofluorescence imaging; nuclear translocation activity, % at 5 µM; actives 0.3% (n = 190,000);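 active = nuclear translocation activity above 50% at 5 µM, with a well cell count of 50 or more; inconclusive = wells under 50 cells across six images, flagged as toxic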;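 also: per-cell ratio of nuclear to cytoplasmic median beta-catenin stain intensity; plate controls were DMSO negative control for no effect and GSK-3 inhibitor IX positive control for full effect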
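test system = HeLa cells, endogenous beta-catenin | dosing = single 5 µM dose plus 0.02–20 µM confirmation series | times = compound treatment 24 h, 37°C, 5% CO2 | technique = beta-catenin immunofluorescence imaging with DAPI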
Ins promoter up – MIN6 insulin promoter up-regulation; actives 0.3% (n = 190,000); MIN6 insulin promoter-GFP reporter, high-content imaging; hits give high values; z-score at 5 µM;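 active = z-score above 3 at 5 µM with at least 500 cells counted in the well; inconclusive = wells under 500 cells, flagged as cytotoxic or low count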
Autophagy mod – modulators of autophagy; calls only at 10 µM (by protocol); actives 0.98% (n = 190,000); MEF GFP-LC3 puncta imaging; test concentration mostly 10 µM; AID 463193;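 active = percentage of spot-positive cells more than 3 SD above its plate mean, without a fluorescence outlier flag or 80% toxicity; inconclusive = no clear call, values can overlap the other calls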;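 also: spot-positive cell cutoff set from DMSO-treated cells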
Dynein transport – dynein cargo transport inhibition; 3617.4 mouse cells, GR-EGFP nuclear translocation imaging; test concentration mostly 20 µM; stimulated with dexamethasone, 1 µM; hits give low values; AID 1381; z-score, hits read low; actives 0.47% (n = 220,000);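 active = plate z-score of nuclear minus cytoplasmic receptor signal below a set negative limit, without overly bright fluorescence or cell loss, cut at about -3.5 in these data, passing the limit was not always enough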;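 also: z-score of nuclear minus cytoplasmic ring GR-EGFP intensity difference per well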
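Buffer or medium: tet-free, stripped-serum medium; reagent: dexamethasone at 1.0 µM final, 30 min; incubation: 48 h induction, 1 h compound, 30 min dex at 37 °C; measured by: formaldehyde fixation, Hoechst nuclear stain, 10x automated fluorescence imaging; read-out: nuclear-to-cytoplasmic GR-EGFP distribution per well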
Dynein inh conf – dynein cargo transport inhibition, confirmation | shares compounds with Dynein transport | 3617.4 GR-EGFP nuclear translocation imaging, dexamethasone-induced | calls only at 20 µM | actives 69% (n = 1,000);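 active = inhibition of receptor movement into the nucleus at or above a set limit in both runs, with normal cell brightness and cell count; inconclusive = limit reached in only one run, brightness and count normal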;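 also: dexamethasone at 1 µM final in well for 30 min; nuclear minus cytoplasmic GR-EGFP mean intensity difference in channel 2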
Numbers without * were called inactive; i = inactive; ? = inconclusive; . = not tested or not shown; + = active, no number. In the library only some 2.3% were active in any assay of this set; here they are far more common.

SMILES | MT stabilizer | b-catenin transl | Ins promoter up | Autophagy mod | Dynein transport | Dynein inh conf
N#CC(Sc1ccccn1)c1ccc(Cl)cc1 (centres undefined) | 1 | 0 | 2.2 | i | 0.58 | .
CC(=O)C(Cl)C(=O)Nc1ccccc1 (centres undefined) | 5 | 0 | -0.26 | i | -4.2* | i
COc1cccc(CNc2ccc(C)c(Cl)c2)c1 | 1 | -2 | -0.37 | i | -0.46 | .
c1ccc(Cn2cc(CN3CCCO3)c(-c3ccc4c(c3)OCO4)n2)cc1 | 3 | 2 | -0.65 | i | -0.67 | .
CCOC(=O)C1C(=O)C=C(/C=C/c2ccc(N(C)C)cc2)CC1c1ccccc1 (centres undefined) | 7 | -2 | 9.8* | + | -9.9 | i
O=[N+]([O-])c1cc([N+](=O)[O-])c2cccnc2c1Oc1ccccc1O | 4 | 0 | -0.49 | i | -4.4* | +
Oc1ccc(/C=N/Nc2cc(N3CCCC3)nc(N3CCCC3)n2)cc1 | 2 | 0 | 0.37 | i | 0.36 | .
COc1ccc(NC(=O)CN(c2cc(C)cc(C)c2)S(=O)(=O)c2c(C)noc2C)cc1OC | 6 | 0 | 1 | i | -0.93 | .
O=C(/C=C/c1ccc(N2CCCCC2)c([N+](=O)[O-])c1)c1ccc(O)cc1 | 7 | 0 | -0.11 | i | -3.7* | +
Cc1ccccc1N1C(=O)CC(Sc2nnc(-c3ccccc3)o2)C1=O (centres undefined) | 3 | -5 | 1.2 | i | -7.3* | +
O=C(NCC1(N2CCOCC2)CCCCC1)c1cccc(S(=O)(=O)N2CCc3ccccc3C2)c1 | 6 | 0 | -1.6 | i | 1.3 | .
CCC(=O)Nc1ccc2nc(C3CC3)n(Cc3ccccc3)c(=O)c2c1 | 1 | -3 | -0.12 | i | -0.52 | .
CCC(C)(C)c1ccc(OCCCC[n+]2cccc(C)c2C)c(C(C)(C)CC)c1 | . | 32 | ? | . | -5.2* | i
COC(=O)c1cc(NC(=S)N2CCN(C(=O)C3CCCO3)CC2)cc(C(=O)OC)c1 (centres undefined) | 4 | -3 | -0.07 | i | 0.023 | .
CCOC(=O)C(=Cc1ccc(F)cc1)C(=O)OCC | 1 | 2 | 0 | i | -5.2* | +
CCn1c2ccccc2c2cc(/C=N/n3cn[nH]c3=S)ccc21 | 2 | 0 | -0.59 | i | -0.41 | .
N#Cc1cc(-c2ccccc2)nc(Oc2ccc(Cl)cc2)n1 | 2 | -2 | -1.7 | i | -4.3* | +
COc1ccc(-c2csc3nc(-c4cccnc4)nc(Cl)c23)cc1OC | 4 | 1 | -0.27 | i | -4.4* | +
CCN(c1ccccc1)S(=O)(=O)c1ccc(OC)c(NC(=O)Cn2cnc3c2c(=O)n(C)c(=O)n3C)c1 | 3 | -1 | -0.57 | i | -0.32 | .
Nc1nc2c(C(=O)N3CCOCC3)nnn2c2ccccc12 | . | -1 | -0.23 | . | 0.34 | .
C/C(=N/NC(=O)CNC(=O)/C=C/c1ccco1)c1ccc(Cl)cc1 | 2 | -1 | 1 | i | 0.62 | .
Cc1ccc(C2=NN(C(=S)Nc3ccccc3)C(c3ccco3)C2)cc1 (centres undefined) | 2 | -2 | -0.42 | i | 0.073 | .
O=c1c(C(c2nnnn2C2CCCCC2)N2CCCCC2)coc2ccc(Cl)cc12 (centres undefined) | 6 | 0 | -0.83 | i | -4* | +
COc1cc(OC)nc(-n2ncc(Br)c(Br)c2=O)n1 | 7 | . | ? | i | -3.5* | +
Cc1cc(C)n(-c2nc(NCCN(C)C)c3c4c(sc3n2)CCCC4)n1 | . | 16 | ? | . | -4.6* | i
SMILES | MT stabilizer | b-catenin transl | Ins promoter up | Autophagy mod | Dynein transport | Dynein inh conf
O=C(COc1ccccc1-c1ccccc1)N/N=C/c1ccncc1 | 3 | 1 | -0.07 | i | -0.013 | .
Cc1ccc(O)c(-c2cc(C(=O)Nc3ccc(S(=O)(=O)Nc4nc(C)cc(C)n4)cc3)[nH]n2)c1 | 5 | 1 | -0.11 | i | 0.076 | .
Cc1ccc(C2=NN(C(=O)CCl)C(c3cccs3)C2)o1 (centres undefined) | 3 | -2 | -2.7 | i | -4.1* | +
COCCN(C(=O)CCC(=O)Nc1cc(C)on1)C(C(=O)NC1CCCC1)c1ccccc1C (centres undefined) | 2 | 0 | -1 | i | 0.15 | .
COC(=O)c1cnc(Oc2c(Cl)cc(N)cc2Cl)cc1C(F)(F)F | . | 1 | -0.1 | . | -1.4 | .
CCOC(=O)C(=Cc1ccc(OCc2ccc([N+](=O)[O-])cc2)c(OC)c1)C(=O)OCC | 9 | -4 | 1.1 | i | -4.1* | +
